According to PubChem BioAssay:
Inconclusive results are not listed.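 Rule for the calls, unless noted: active = RAM network inhibition above 8.4% in each of two replicates, 3 SD over the compound average; inconclusive = above 8.4% inhibition in only one replicate; inactive = 8.4% inhibition or less in each replicate.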

Experiments:
[1] = S. cerevisiae growth inhibition in permissive medium (OD615), pilot counter-assay for S. cerevisiae lifespan shortening project, permissive growth control (AID 705;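 active = growth inhibition above 25% in both replicates, a cutoff set 3 SD above the mean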); conditions: OD615, 24 h, at 10 µM, stronger effect = higher value
Procedure, shortened: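 System: S. cerevisiae with engineered DeaD lifespan system / Measured by: absorbance (optical density) at 615 nm / Read-out: reduction in yeast growth (OD615) / Times: 4 h cell pre-growth, 24 h exposure at 30 °C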

[2] = S. cerevisiae growth inhibition in restrictive medium, OD615, pilot screen, restrictive growth control, yeast lifespan reduction project (AID 706;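 active = growth inhibition above a set limit, 3 SD over mean compound inhibition, in both replicates, cut at about 43% in these data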;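 note: modified DeaD lifespan yeast strain shifted to restrictive glucose medium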); conditions: OD615, 48 h, at 10 µM, stronger effect = higher value
Procedure, shortened: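 System: Engineered S. cerevisiae DeaD strain | Buffer or medium: Glucose-based CSMM-D restrictive medium | Schedule: 4 h pre-incubation, 48 h exposure at 30 °C | Technique: Optical density at 615 nm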

[3] = doxorubicin toxicity protection in MRP-1 cells – H69AR cells, CellTiter-Glo, duplicate, MRP-1 activator project, pilot screen (AID 807;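 active = viability increase at or above a cutoff of the median across tested compounds plus 3 SD, cut at about 8.5% in these data, passing the limit was not always enough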;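 note: compound pretreatment 18-22 h then 72 h combined with doxorubicin; 0% = doxorubicin alone and 100% = vehicle without doxorubicin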); conditions: H69AR viability with doxorubicin, CellTiter-Glo luminescence; at 10 µM; stronger effect = higher value
[4] = viability of HCT116 without oncogenic beta-catenin – human colon tumor cells, pilot screen (AID 823;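 active = cell viability at or below a set limit in both duplicate runs, the limit being the all-compound median minus 4 SD, cut at about 23% in these data, passing the limit was not always enough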;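 note: 0% = wells killed by 20 µM Hyamine and 100% = untreated DMSO cell wells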); conditions: HCT116 beta-catenin knockout viability, CellTiter-Glo, 60 h; at 10 µM; stronger effect = lower value
[5] = viability of PTEN-null HCT116 cells – cell-based, HCT116 clonal line, CellTiter-Glo, pilot screen (AID 824;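 active = viability at or below 27.92% in each of two runs, the all-compound median minus 4 SD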;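 note: 0% = 20 µM Hyamine control and 100% = vehicle cell control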); conditions: HCT116 PTEN-deleted viability, 60 h, at 10 µM, stronger effect = lower value
[6] = RAM pathway blockade in budding yeast – dse1pr::URA3 reporter, 5-FOA selection, pilot screen (AID 869;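 active = inhibition over a set limit, the all-compound mean plus 3 SD, in both replicate runs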;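 note: 0% = DMSO wells with no growth and 100% = 10 µM 1-NA-PP1 with full growth; RAM network block rescues cells from 5-FOA so hits raise OD615 growth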); conditions: S. cerevisiae dse1pr::URA3 5-FOA growth, OD615, 2 d; at 10 µM; stronger effect = higher value; strain carries analog-sensitive mutant Cbk1 kinase
[7] = RAM signaling pathway blockade in yeast – S. cerevisiae, Pdr1DBD-CYC8 efflux-inhibited sensitized strain, primary screen (AID 1298);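 note: 0% = DMSO untreated cells without growth and 100% = 10 µM 1-NA-PP1 full growth; higher means more yeast growth rescued from 5-FOA killing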; conditions: S. cerevisiae cbk1-as DSE1-URA3 strain, 5-FOA growth OD615, 2 d; at 50 µM; stronger effect = higher value

CCOC(=O)C1=C(C)NC(=O)CC1c1cc2c(cc1Br)OCO2 (centres undefined)
inactive: growth inhibition [1] 1.83% | growth inhibition [2] -5.8% | viability increase [3] -4.4% | viability [4] 96.6% | viability [5] 90.6% | inhibition [6] 1.44% | RAM network inhibition [7] 6.81%

COc1cc(CO)cc(Br)c1OCC(=O)O
inactive: growth inhibition [1] -2.25% | growth inhibition [2] -3.28% | viability increase [3] -1.45% | viability [4] 102% | viability [5] 92.5% | inhibition [6] 0.03% | RAM network inhibition [7] -1.46%

CC1=C(C#N)C2C(/C1=N/O)C2(C)C (centres undefined)
inactive: growth inhibition [1] -4.15% | growth inhibition [2] -6.87% | viability increase [3] -1.76% | viability [4] 95% | viability [5] 85.3% | inhibition [6] 0.79% | RAM network inhibition [7] 1.21%

CCOC(=O)c1cc(-c2ccc(C)cc2)n(CC(=O)NCc2ccco2)c1C
inactive: growth inhibition [1] 12.1% | growth inhibition [2] -7.09% | viability increase [3] -5.81% | viability [4] 74.6% | viability [5] 77.5% | inhibition [6] 3.1% | RAM network inhibition [7] 5.82%

CC(C)C(=O)N1CCN(c2ccccc2N)CC1
inactive: growth inhibition [1] -9.49% | growth inhibition [2] -20.2% | viability increase [3] -1.42% | viability [4] 102% | viability [5] 95.8% | inhibition [6] 1.55% | RAM network inhibition [7] 1.34%

O=S(=O)(NCCN1CCCC1)c1cccc2cccnc12
inactive: growth inhibition [1] -4.34% | growth inhibition [2] 14.2% | viability increase [3] -2.62% | viability [4] 99.8% | viability [5] 92.9% | inhibition [6] 0.34% | RAM network inhibition [7] 5.38%

CCC(C)NC(=O)C1CCN(S(=O)(=O)c2cccc3cccnc23)CC1 (centres undefined)
inactive: growth inhibition [1] -3.39% | growth inhibition [2] 1.06% | viability increase [3] 0.26% | viability [4] 108% | viability [5] 101% | inhibition [6] 2.05% | RAM network inhibition [7] 4.76%

COc1ccc2c(c1)OC13CCN(C)CC1C2C(C(=O)c1ccc(F)cc1)C(=O)N3 (centres undefined)
inactive: growth inhibition [1] -25.9% | growth inhibition [2] -21.6% | viability increase [3] -4.02% | viability [4] 78.9% | viability [5] 81.4% | inhibition [6] 0.27% | RAM network inhibition [7] 0.97%

N#CCCN1CCN(S(=O)(=O)c2ccc(S(=O)(=O)N3CCCCCC3)cc2)CC1
inactive: growth inhibition [1] 1.57% | growth inhibition [2] -16.9% | viability increase [3] -2.09% | viability [4] 97.4% | viability [5] 94.3% | inhibition [6] 0.525% | RAM network inhibition [7] 11.9%

Cc1ccc(N2CCN(S(=O)(=O)c3ccc(F)cc3)CC2)c(C)c1
inactive: growth inhibition [1] -0.375% | growth inhibition [2] -15.2% | viability increase [3] -1.12% | viability [4] 66.6% | viability [5] 60.9% | inhibition [6] -0.44% | RAM network inhibition [7] 7.03%

CCOC(=O)N1CCN(C(=O)CS(=O)Cc2nc(-c3ccc(C)cc3)oc2C)CC1 (centres undefined)
inactive: growth inhibition [1] -5.11% | growth inhibition [2] 7.44% | viability increase [3] -1.59% | viability [4] 89.3% | viability [5] 92.1% | inhibition [6] 1.68% | RAM network inhibition [7] 7.07%

Cn1c(Cn2c(=O)sc3ccccc32)nnc1SCC(=O)NCc1ccccc1
inactive: growth inhibition [1] -10.1% | growth inhibition [2] -7.48% | viability increase [3] -0.73% | viability [4] 99% | viability [5] 102% | inhibition [6] 3.87% | RAM network inhibition [7] 4.44%

c1ccc2c(c1)CCN(CCCNc1nc3ccccc3n3cnnc13)C2
inactive: growth inhibition [1] -9.84% | growth inhibition [2] -12.9% | viability increase [3] -4.17% | viability [4] 91.3% | viability [5] 97.1% | inhibition [6] 1.18% | RAM network inhibition [7] -1.09%

COc1ccc(-n2c(SCC(=O)Nc3nccs3)nc3c(c2=O)SC(C)C3)cc1 (centres undefined)
inactive: growth inhibition [1] -7.21% | growth inhibition [2] -3.74% | viability increase [3] -2.46% | viability [4] 97.1% | viability [5] 93% | inhibition [6] 1.56% | RAM network inhibition [7] 7.02%

COc1ccccc1NC(=O)c1cccc(S(=O)(=O)N2CCOCC2)c1
inactive: growth inhibition [1] 7.87% | growth inhibition [2] 0.14% | viability increase [3] -0.79% | viability [4] 103% | viability [5] 96.7% | inhibition [6] 2.99% | RAM network inhibition [7] 0.68%

Cc1onc(-c2c(F)cccc2Cl)c1C(=O)OCC(=O)Nc1c(C)n(C)n(-c2ccccc2)c1=O
inactive: growth inhibition [1] -3.96% | growth inhibition [2] -1.53% | viability increase [3] -0.55% | viability [4] 87.4% | viability [5] 90.3% | inhibition [6] 0.92% | RAM network inhibition [7] 1.78%

C=CCNc1oc(COc2ccc(C)cc2)nc1C#N
inactive: growth inhibition [1] -7.16% | growth inhibition [2] 1.92% | viability increase [3] 4.36% | viability [4] 99.1% | viability [5] 97.3% | inhibition [6] 1.18% | RAM network inhibition [7] -0.52%

Cc1cc(C(=O)NCc2ccccc2)c(=O)[nH]c1C
inactive: growth inhibition [1] -15.4% | growth inhibition [2] -9.45% | viability increase [3] 0.83% | viability [4] 103% | viability [5] 90.3% | inhibition [6] 2.33% | RAM network inhibition [7] 0.52%

O=S(=O)(NCC(c1cccnc1)N1CCN(c2ccc(F)cc2)CC1)c1ccc(F)cc1 (centres undefined)
inactive: growth inhibition [1] -0.55% | growth inhibition [2] -0.65% | viability increase [3] -2.52% | viability [4] 87.4% | viability [5] 84.5% | inhibition [6] 4.02% | RAM network inhibition [7] 4.9%

Cc1cc2ncn(C(=O)c3c(-c4c(Cl)cccc4Cl)noc3C)c2cc1C
inactive: growth inhibition [1] 0.3% | growth inhibition [2] 5.04% | viability increase [3] -3.42% | viability [4] 95.5% | viability [5] 94.5% | inhibition [6] 1.99% | RAM network inhibition [7] 8.25%

O=C(Nc1cccc2ccccc12)N1CCN(c2ccc(F)cc2)CC1
inactive: growth inhibition [1] -12.3% | growth inhibition [2] -14.3% | viability increase [3] -1.74% | viability [4] 98.6% | viability [5] 98.8% | inhibition [6] 1.88% | RAM network inhibition [7] 3.08%

CCOC(=O)c1cnn(CC2CCCCC2)c1N
inactive: growth inhibition [1] 0.805% | growth inhibition [2] 1.77% | viability increase [3] -0.78% | viability [4] 92.4% | viability [5] 94.4% | inhibition [6] 0.96% | RAM network inhibition [7] -0.52%

CCCCOc1ccccc1C1C(C(=O)OC)=CN(CC)C=C1C(=O)OC
inactive: growth inhibition [1] -6.49% | growth inhibition [2] 0.595% | viability increase [3] -5.35% | viability [4] 73.8% | viability [5] 70.9% | inhibition [6] 3.23% | RAM network inhibition [7] 6.73%

CC(C)c1nc2cc3ccccc3cc2[nH]1
inactive: growth inhibition [1] -5.02% | growth inhibition [2] -20.5% | viability increase [3] -3.6% | viability [4] 73.5% | viability [5] 81.8% | inhibition [6] 0.18% | RAM network inhibition [7] 7.45%

Cc1ccc(S(=O)(=O)N2CCC(C(=O)N[C@@H](C)C(=O)NC3CCCCC3)CC2)cc1
inactive: growth inhibition [1] -10.2% | growth inhibition [2] -17.1% | viability increase [3] 3.71% | viability [4] 97.7% | viability [5] 99.8% | inhibition [6] 2.49% | RAM network inhibition [7] 4.41%

C1=C(N2CCOCC2)/C(=C/c2nc3ccccc3[nH]2)CC1
inactive: growth inhibition [1] -10.4% | growth inhibition [2] 19.2% | viability increase [3] -4.25% | viability [4] 78.9% | viability [5] 82.1% | inhibition [6] 0.41% | RAM network inhibition [7] 2.44%

CCCc1nc(SCC(=O)Nc2cc(C)on2)c2c(=O)n(C)c(=O)n(C)c2n1
inactive: growth inhibition [1] 4.81% | growth inhibition [2] 4.73% | viability increase [3] -1.05% | viability [4] 97.1% | viability [5] 93% | inhibition [6] 3.88% | RAM network inhibition [7] 4.78%

CN(C)c1nc2c(c(=O)[nH]c(=O)n2C)n1Cc1ccc(F)cc1
inactive: growth inhibition [1] -2.72% | growth inhibition [2] 6.59% | viability increase [3] -0.31% | viability [4] 107% | viability [5] 100% | inhibition [6] 1.74% | RAM network inhibition [7] 2.1%

CCN1CCN(c2ncnc3c2sc(=S)n3-c2ccccc2)CC1
inactive: growth inhibition [1] 8.5% | growth inhibition [2] 11.5% | viability increase [3] -3.4% | viability [4] 85.4% | viability [5] 84.9% | inhibition [6] 1.73% | RAM network inhibition [7] -0.06%

C=CCSc1nc2c(c(=O)[nH]c(=O)n2C)n1Cc1ccc(C)cc1
inactive: growth inhibition [1] -12.1% | growth inhibition [2] -7.22% | viability increase [3] -3.38% | viability [4] 90.1% | viability [5] 86.4% | inhibition [6] 2.6% | RAM network inhibition [7] 7.02%

Cc1nc2ccccc2c2oc(C(=O)NCc3ccc4c(c3)OCO4)cc12
inactive: growth inhibition [1] -5.28% | growth inhibition [2] -8.97% | viability increase [3] -0.55% | viability [4] 70.8% | viability [5] 80.8% | inhibition [6] 1.01% | RAM network inhibition [7] 5.03%

CCOC(=O)C1C(c2cccc(Cl)c2Cl)NC(=O)NC1(O)C(F)(F)F (centres undefined)
inactive: growth inhibition [1] -5.62% | growth inhibition [2] -7.31% | viability increase [3] -2.19% | viability [4] 94.8% | viability [5] 96.9% | inhibition [6] 1.15% | RAM network inhibition [7] 7.71%
